Laboratory results published in ChEMBL document CHEMBL1157816, “Action of a pentacyclic triterpenoid, maslinic acid, against Toxoplasma gondii” (J Nat Prod, 2010).
The source made the active and inactive calls. The rule behind the calls is not given here.

Key:
[1] = Toxicity in african green monkey Vero cells by alamar blue assay; assay type: cell-based; settings: chlorocebus sabaeus, read-out: LD50 (the source's name)
How it was run: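 Semiconfluent Vero cells (1 × 10^4/well; DMEM, 10% heat-inactivated FCS, 2 mM glutamine, penicillin/streptomycin) exposed to compound dilutions (3.9-500 µM series) with Alamar Blue for 24 h, 37 °C, 5% CO2. Controls are medium, AB and drug blanks, plus cells with DMSO. Percent AB reduction is read from absorbance at 570/600 nm against the DMSO control by the manufacturer's formula. LD50 reported as mean ± SEM.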

Toxoplasma gondii [2] = assay: Antimicrobial activity against Toxoplasma gondii RH tachyzoites assessed as inhibition of parasite invasion of african green monkey Vero cells pretreated for 1 hr before cell infection measured 24 to 48 hrs post infection; assay type: functional
How it was run: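 RH tachyzoites (mouse ascites, passaged in Vero cells, needle- and 5 µm filter-purified), 2.5 × 10^5 pretreated 1 h at 37 °C in medium with compound (250-15.6 µM) or DMSO control. They then infect semiconfluent Vero cells at 10 parasites/cell, 37 °C, 5% CO2. Medium is replaced. Slides are methanol-fixed and Diff-Quick stained at 24 and 48 h. Percent parasitised is scored by light microscopy in 500 cells/slide, three repeats, mean ± SEM, giving ID50.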

Toxoplasma gondii [3] = assay: Antimicrobial activity against Toxoplasma gondii RH tachyzoites assessed as inhibition of parasite invasion of african green monkey Vero cells pretreated for 1 hr before cell infection measured 24 hrs post infection; assay type: functional; settings: read-out: ID50 (the source's name)
How it was run: (§1)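 Purified RH tachyzoites (2.5 × 10^5) pretreated 1 h at 37 °C in medium with compound (250-15.6 µM) or DMSO control. They then infected semiconfluent Vero cells at 10 parasites/cell (37 °C, 5% CO2), after which medium was replaced. Slides fixed in methanol at 24 or 48 h and stained with Diff-Quick. Percentage parasitism from 500 cells per slide by light microscopy; three repeats; mean ± SEM; ID50 reported.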

Toxoplasma gondii [4] = assay: Antimicrobial activity against Toxoplasma gondii RH tachyzoites assessed as inhibition of parasite invasion of african green monkey Vero cells pretreated for 1 hr before cell infection measured 48 hrs post infection; assay type: functional; settings: read-out: ID50 (the source's name); how it was run: as §1
Toxoplasma gondii [5] = assay: Antimicrobial activity against Toxoplasma gondii RH tachyzoites assessed as inhibition of parasite gliding motility at 50 uM pretreated for 15 mins; assay type: functional
How it was run: (§2)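 RH-strain tachyzoites (passaged in Balb/c mice and Vero cells, filter-purified) pretreated 15 min at 37 °C with compound at 50, 25 or 10 µM; DMSO at maximum solvent level as control. Slides coated with 0.1% poly-L-lysine in PBS pH 7.2. Fixed in 4% formaldehyde/0.02% glutaraldehyde, stained with anti-SAG-1 (P30) mAb 1/50 plus FITC anti-IgG 1/100; trail number and length scored by confocal microscopy.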

Toxoplasma gondii [6] = assay: Antimicrobial activity against Toxoplasma gondii RH tachyzoites assessed as inhibition of parasite gliding motility pretreated for 15 mins; assay type: functional; how it was run: as §2
Vero [7] = assay: Inhibition of serine protease in excreted-secreted products fraction of Toxoplasma gondii RH tachyzoites infected in african green monkey Vero cells by SDS-PAGE and zymography; assay type: cell-based
How it was run: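 Purified tachyzoites (6 × 10^7/100 µL DMEM without serum) pretreated 15 min at room temperature with compound at various concentrations. Micronemal secretion is induced at 37 °C with 200 mM ethanol, then the parasites are pelleted and secretion stopped on ice. The ESP fraction goes in nonreducing sample buffer onto 12% SDS-PAGE with 0.1% gelatin, run at 90 V, 4 °C. The gel gets 2.5% Triton X-100 for 60 min, then develops overnight at 37 °C (50 mM Tris-HCl, 10 mM CaCl2, pH 6.8). Coomassie stain.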

Vero [8] = assay: Inhibition of serine protease in excreted-secreted products fraction of […] secretion proteins of Toxoplasma gondii RH tachyzoites infected in african green monkey Vero cells by SDS-PAGE and zymography; assay type: cell-based
How it was run: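 Tachyzoites (6 × 10^7 in 100 µL serum-free DMEM) pretreated 15 min at room temperature with compound at various concentrations. Micronemal secretion induced at 37 °C with 200 mM ethanol and stopped on ice after centrifugation. The ESP fraction was run in nonreducing 12% SDS-PAGE containing 0.1% gelatin at 90 V, 4 °C. Gel washed in 2.5% Triton X-100, developed overnight at 37 °C in Tris/CaCl2 pH 6.8 and Coomassie-stained; cleared bands read as activity.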

Toxoplasma gondii [9] = assay: Cytopathic effect against Toxoplasma gondii RH extracellular tachyzoites infected in african green monkey Vero cells assessed as induction of morphological changes at 25 uM after 4 hrs by electron microscopy; assay type: functional, organism-based
How it was run: (§3)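 Purified extracellular tachyzoites exposed to 25 µM compound for 4 or 8 h. Fixed in 2.5% glutaraldehyde in cacodylate buffer, postfixed 30 min in 1% buffered OsO4, dehydrated and embedded in Spurr resin. Ultrathin sections stained with 8% uranyl acetate then 0.2% lead citrate and examined by transmission electron microscopy.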

Toxoplasma gondii [10] = assay: Cytopathic effect against Toxoplasma gondii RH extracellular tachyzoites infected in african green monkey Vero cells assessed as induction of morphological changes at 25 uM after 8 hrs by electron microscopy; assay type: functional, organism-based; how it was run: as §3
Toxoplasma gondii [11] = assay: Cytopathic effect against Toxoplasma gondii RH intracellular tachyzoites infected in african green monkey Vero cells assessed as induction of morphological changes at 25 uM by electron microscopy; assay type: functional, organism-based
How it was run: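 Vero cultures infected 24 h, then treated with 25 µM compound for 8 h. Fixed in 2.5% glutaraldehyde in cacodylate buffer, scraped, postfixed 30 min in 1% OsO4 and embedded in Spurr resin. Sections stained with uranyl acetate and lead citrate and viewed by TEM.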

Toxoplasma gondii [12] = assay: Antimicrobial activity against Toxoplasma gondii RH tachyzoites assessed as inhibition of parasite gliding motility at 10 uM pretreated for 15 mins; assay type: functional; how it was run: as §2
Toxoplasma gondii [13] = assay: Antimicrobial activity against Toxoplasma gondii RH tachyzoites assessed as inhibition of parasite gliding motility at 25 uM pretreated for 15 mins; assay type: functional; how it was run: as §2

| SMILES | CC50 [1] | inhibition (Toxoplasma gondii [2]) | IC50 (Toxoplasma gondii [3]) | IC50 (Toxoplasma gondii [4]) | inhibition at 50 µM (Toxoplasma gondii [5]) | inhibition (Toxoplasma gondii [6]) | inhibition (INH) (Toxoplasma gondii [6]) | inhibition (Vero [7]) | inhibition (Vero [8]) | inhibition (Toxoplasma gondii [9]) | inhibition (Toxoplasma gondii [10]) | inhibition (Toxoplasma gondii [11]) | inhibition at 10 µM (Toxoplasma gondii [12]) | inhibition at 25 µM (Toxoplasma gondii [13]) |
| --- | --- | --- | --- | --- | --- | --- | --- | --- | --- | --- | --- | --- | --- | --- |
| NCCc1ccc(S(=O)(=O)F)cc1 | 36.9 µM | – | – | – | – | – | – | – | – | – | – | – | – | – |
| CC1(C)CC[C@]2(C(=O)O)CC[C@]3(C)C(=CC[C@@H]4[C@@]5(C)C[C@@H](O)[C@H](O)C(C)(C)[C@@H]5CC[C@]43C)[C@@H]2C1 [MASLINIC ACID] | 237 µM | Dose-dependent effect | 46 µM | 8 µM | ≥ 100% | Dose-dependent effect | 100% | Dose-dependent effect | Active | Active | Active | Active | 58.8% | 59.7% |
| O=S(=O)(F)Cc1ccccc1 [PHENYLMETHYLSULFONYLFLUORIDE] | 133 µM | – | – | – | – | – | – | Dose-dependent effect | – | – | – | – | – | – |
